SMILES strings stand for the structures. Where a SMILES comes first, the peptide text is derived from it.

The target of assay [1] is Delta-type opioid receptor (Mus musculus) (UniProt P32300). Put plainly: Partial agonist activity at delta opioid receptor in mouse vas deferens assessed as inhibition of electrically-stimulated muscle contraction. The method in brief: (§1)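 Mouse vas deferens bioassay, delta-representative tissue. Agonist potency was expressed as IC₅₀ and antagonist activity as a Ke value.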
Delta-type opioid receptor (Mus musculus), sequence (P32300 whole entry): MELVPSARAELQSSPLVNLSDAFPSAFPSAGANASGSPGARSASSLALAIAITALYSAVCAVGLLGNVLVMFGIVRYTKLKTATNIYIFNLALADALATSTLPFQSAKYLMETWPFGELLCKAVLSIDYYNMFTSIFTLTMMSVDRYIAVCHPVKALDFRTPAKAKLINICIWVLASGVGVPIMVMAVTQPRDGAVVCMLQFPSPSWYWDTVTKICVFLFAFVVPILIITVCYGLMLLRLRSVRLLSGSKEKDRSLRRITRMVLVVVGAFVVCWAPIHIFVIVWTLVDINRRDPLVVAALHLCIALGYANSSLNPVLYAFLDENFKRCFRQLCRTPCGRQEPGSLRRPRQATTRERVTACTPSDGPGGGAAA

For assay [2] the target is unchanged. Put plainly: Antagonist activity at delta opioid receptor in mouse vas deferens assessed as inhibition of electrically-stimulated muscle contraction. Put shortly:
as §1

Assay [3] has as its target Kappa-type opioid receptor (Cavia porcellus, UniProt P41144). Put plainly: Displacement of [3H]U69,593 from kappa opioid receptor in guinea pig brain membranes. The class given is cell membranes, Membrane. The method in brief: (§2)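 Competitive displacement of tritiated radioligands, with affinities reported as Ki. Mu sites were labelled with [³H]DAMGO and delta sites with [³H]DSLET, both on rat brain membranes. Kappa sites were labelled with [³H]U69,593 on guinea pig brain membranes.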

For assay [4], the target named is Mu-type opioid receptor (Rattus norvegicus, UniProt P33535). Put plainly: Displacement of [3H]DAMGO from mu opioid receptor in rat brain membranes. The format is cell membranes. The method in brief:
as §2
(In general: Loss of bound radioactivity is the signal in a displacement assay; it reports binding, not function.)

The target in assay [5] is Delta-type opioid receptor (Rattus norvegicus, UniProt P33533). Kind of assay: Displacement of [3H]DSLET from delta opioid receptor in rat brain membranes. The format is cell membranes. The method in brief:
as §2

The target of assay [6] is Mu-type opioid receptor (Cavia porcellus, UniProt P97266). Kind of assay: Agonist activity at mu opioid receptor in guinea pig ileum assessed as […] of electrically-stimulated muscle contraction. The class given is tissue-based.
Mu-type opioid receptor (Cavia porcellus, UniProt P97266), sequence (P97266 whole entry): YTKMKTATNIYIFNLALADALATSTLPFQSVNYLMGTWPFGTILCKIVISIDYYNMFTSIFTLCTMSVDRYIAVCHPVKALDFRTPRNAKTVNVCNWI
The nature of assay [7]: Selectivity ratio of Ki for kappa opioid receptor in guinea pig brain membranes to Ki for delta opioid receptor in rat brain membranes. The format is cell membranes.
For the next assay, the species on record is Rattus norvegicus. Kind of assay: Selectivity ratio of Ki for mu opioid receptor in rat brain membranes to Ki for delta opioid receptor in rat brain membranes. The class given is cell membranes.
The target in assay [8] is mu/kappa opioid receptor (Cavia porcellus) (UniProt P41144+P97266). Kind of assay: Partial agonist activity at mu/kappa opioid receptor in guinea pig ileum assessed as inhibition of electrically-stimulated muscle contraction. The format is tissue-based.
mu/kappa opioid receptor (Cavia porcellus), sequence (P41144 whole entry, looked up): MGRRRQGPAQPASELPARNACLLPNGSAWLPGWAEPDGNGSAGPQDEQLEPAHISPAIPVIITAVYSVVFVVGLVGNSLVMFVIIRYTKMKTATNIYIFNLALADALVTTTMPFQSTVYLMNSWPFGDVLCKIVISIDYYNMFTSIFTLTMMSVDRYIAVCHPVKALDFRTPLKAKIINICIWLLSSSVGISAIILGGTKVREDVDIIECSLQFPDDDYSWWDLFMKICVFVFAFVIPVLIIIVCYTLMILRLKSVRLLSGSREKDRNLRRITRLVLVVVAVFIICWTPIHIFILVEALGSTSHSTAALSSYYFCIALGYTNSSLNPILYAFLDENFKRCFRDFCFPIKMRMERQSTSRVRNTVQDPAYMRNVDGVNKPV
mu/kappa opioid receptor (Cavia porcellus), sequence (P97266 whole entry, looked up): as the sequence (P97266 whole entry) above

Delta-type opioid receptor, sequence (P33533 whole entry): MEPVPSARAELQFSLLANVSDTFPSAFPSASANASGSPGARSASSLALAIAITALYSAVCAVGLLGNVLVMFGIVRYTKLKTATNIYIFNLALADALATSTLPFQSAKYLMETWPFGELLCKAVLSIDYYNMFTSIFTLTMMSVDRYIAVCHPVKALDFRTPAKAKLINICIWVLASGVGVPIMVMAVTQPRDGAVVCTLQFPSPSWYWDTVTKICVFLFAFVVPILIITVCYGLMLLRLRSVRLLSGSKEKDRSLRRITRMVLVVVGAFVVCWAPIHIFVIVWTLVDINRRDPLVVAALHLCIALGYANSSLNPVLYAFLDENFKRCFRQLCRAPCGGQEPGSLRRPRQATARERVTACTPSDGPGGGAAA
Kappa-type opioid receptor, sequence (P41144 whole entry): as the sequence (P41144 whole entry, looked up) above
Mu-type opioid receptor (Rattus norvegicus, UniProt P33535), sequence (P33535 whole entry): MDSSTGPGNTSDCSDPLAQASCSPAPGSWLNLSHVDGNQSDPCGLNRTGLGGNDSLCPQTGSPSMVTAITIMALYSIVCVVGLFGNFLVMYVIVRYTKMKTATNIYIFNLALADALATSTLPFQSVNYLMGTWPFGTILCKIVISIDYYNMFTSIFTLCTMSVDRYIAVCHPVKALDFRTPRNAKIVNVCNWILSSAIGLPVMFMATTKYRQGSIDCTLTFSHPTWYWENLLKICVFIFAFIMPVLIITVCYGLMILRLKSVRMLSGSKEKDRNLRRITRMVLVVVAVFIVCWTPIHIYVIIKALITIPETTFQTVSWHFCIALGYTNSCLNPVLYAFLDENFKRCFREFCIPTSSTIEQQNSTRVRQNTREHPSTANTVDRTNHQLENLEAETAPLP

With `Cc1cc(O)cc(C)c1C[C@H](NC(=N)N)C(=O)N1Cc2ccccc2C[C@H]1C(=O)N[C@@H](Cc1ccccc1)C(=O)N[C@@H](Cc1ccccc1)C(=O)O`, the IC35 in assay [1] was 1.57 nM. On the same count and under the same terms, the figure for `Cc1cc(O)cc(C)c1C[C@H](NC(=N)N)C(=O)N1Cc2ccccc2C[C@H]1CN[C@@H](CCCCN)C(=O)N[C@@H](Cc1ccccc1)C(N)=O` is 7.35 nM. For `N[C@@H](Cc1ccc(O)cc1)C(=O)N1Cc2ccccc2C[C@H]1C(=O)N[C@@H](Cc1ccccc1)C(=O)N[C@@H](Cc1ccccc1)C(=O)O` (HELM PEPTIDE1{Y.[Tic].F.F}$$$$V2.0), the Ke in [2] was determined as 480 nM. As a reminder, the Ki is a dissociation constant, usually derived from enzyme kinetics or from competition with a known ligand. Lower therefore signals a stronger hold on the target. The term IC50 denotes the concentration that gives 50% inhibition. Consider `Cc1cc(O)cc(C)c1C[C@H](N)C(=O)N1Cc2ccccc2C[C@H]1C(=O)N[C@@H](CCCCN)C(=O)N[C@@H](Cc1ccccc1)C(N)=O` (HELM PEPTIDE1{[Cc1cc(O)cc(C)c1C[C@H](N)C(=O)[*:2]].[Tic].K.F.[am]}$$$$V2.0), for which the figures for the Ki (in assay [3]; at Mu-type opioid receptor [4]; in assay [5]) were 2.23 nM, 19.4 nM and 0.306 nM, respectively. The Ke in assay [2] came out at 2.18 nM. Further, the IC50 on Mu-type opioid receptor [6] was 16.5 nM. The figures for the Ratio Ki (in [7]; in the assay listed under Rattus norvegicus) were 7 and 63, respectively. `Cc1cc(O)cc(C)c1C[C@H](NC(=N)N)C(=O)N1Cc2ccccc2C[C@H]1C(=O)O`: the Imax in assay [8] and in assay [1] was 50% throughout. Take `Cc1cc(O)cc(C)c1C[C@H](N)C(=O)N1Cc2ccccc2C[C@H]1CN[C@@H](CCCCN)C(=O)N[C@@H](Cc1ccccc1)C(N)=O`: in [1], the IC35 worked out at 23.2 nM.

Take `N=C(N)N[C@@H](Cc1ccc(O)cc1)C(=O)N1Cc2ccccc2C[C@H]1C(=O)N[C@@H](Cc1ccccc1)C(=O)N[C@@H](Cc1ccccc1)C(=O)O`: the Imax in assay [1] turned out to be 33%. Still for that read-out and setting: the figure for `N=C(N)N[C@@H](Cc1ccc(O)cc1)C(=O)N1Cc2ccccc2C[C@H]1CN[C@@H](Cc1ccccc1)C(=O)N[C@@H](Cc1ccccc1)C(=O)O` is 50%. Turning to `Cc1cc(O)cc(C)c1C[C@H](N)C(=O)N1Cc2ccccc2CC1CN[C@@H](Cc1ccccc1)C(=O)N[C@@H](Cc1ccccc1)C(N)=O` (some centres not stated), the Ke in [2] was determined as 0.537 nM. For the same molecule, on Mu-type opioid receptor [6], the IC50 was found to be 7.71 nM.

For the origin of these results see ChEMBL document CHEMBL2417403, “N-terminal guanidinylation of TIPP (Tyr-Tic-Phe-Phe) peptides results in major changes of the opioid activity profile” (Bioorg Med Chem Lett, 2013).
